According to ChEMBL document CHEMBL2311478, “Macrolactonolides: a novel class of anti-inflammatory compounds” (Bioorg Med Chem, 2013):
Values after ≈ are worked out from the molar mass of the structure shown.

Experiments:
PBMC [1] = test: Antiinflammatory activity in human PBMC assessed as inhibition of PHA-induced IL-13 production after 24 hrs; format: functional, cell-based
How it was run: (§1)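 Thawed cryopreserved human PBMCs were preincubated 1 h at 37 °C, 5% CO2, then exposed to test compound for 1 h before LPS, anti-CD3 or PHA stimulation. Supernatants were collected at 6, 24 or 48 h according to each cytokine's peak, and cytokines quantified by Luminex multiplex bead assay. 10-point titration starting at 20 µM, in duplicate, with constant DMSO. Parallel Alamar Blue cytotoxicity check under 48 h PHA.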

Staphylococcus aureus [2] = test: Antibacterial activity against efflux mediated macrolide-resistant Staphylococcus aureus PK1 by broth microdilution method; format: functional
How it was run: (§2)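 MICs by CLSI broth microdilution with double dilutions, except that Streptococcus medium used 5% horse serum in place of lysed blood. Bacteria were pre-grown on Columbia agar with 5% sheep blood (streptococci) or Mueller–Hinton agar (staphylococci).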

PBMC [3] = test: Antiinflammatory activity in human PBMC assessed as inhibition of PHA-induced IL-2 production after 48 hrs; format: functional, cell-based; how it was run: as §1
[4] = Cmax in Balb/c mouse plasma at 2 mg/kg, administered intranasally; format: ADME, organism-based; design: route nasal, dose 2 mg/kg; conditions: inhaled or intranasal
How it was run: (§3)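 Male Balb/c mice (21–25 g) dosed intranasally with freshly prepared formulation in 1% DMSO plus 0.125% CMC. Terminal bleeding and lung collection from 5 min to 72 h. K2EDTA blood taken as blood aliquots or spun for plasma. Lung homogenised 1:5 in water. Samples were protein-precipitated with acetonitrile/methanol (2:1) plus roxithromycin internal standard and quantified by LC–MS/MS. LLOQ 0.5 ng/mL (blood/plasma) and 2.5 ng/mL (lung).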

Streptococcus pneumoniae [5] = test: Antibacterial activity against efflux mediated macrolide-resistant Streptococcus pneumoniae Ci137 by broth microdilution method; format: functional; how it was run: as §2
Moraxella catarrhalis = test: Antibacterial activity against Moraxella catarrhalis ATCC 23246 by broth microdilution method; format: functional
How it was run: (§4)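 CLSI broth microdilution with double dilutions in 96-well plates. For streptococci, 5% horse serum replaced lysed blood in the medium. Inocula were grown on Columbia agar with 5% sheep blood for streptococci, Mueller–Hinton chocolate agar for H. influenzae, and Mueller–Hinton agar for staphylococci. Read-out is MIC in mg/L.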

PBMC [6] = test: Antiinflammatory activity in human PBMC assessed as inhibition of PHA-induced IL-10 production after 48 hrs; format: functional, cell-based; how it was run: as §1
Streptococcus pneumoniae [7] = test: Antibacterial activity against inducible-resistant to macrolide, licosamide and streptogramin Streptococcus pneumoniae 134 GR-M by broth microdilution method; format: functional; how it was run: as §2
Glucocorticoid receptor [8] = target: T1, Glucocorticoid receptor (Homo sapiens, UniProt P04150); test: Displacement of [3H]-dexamethasone human glucocorticoid receptor alpha expressed in 293 MSR cells after 60 mins by scintillation counting; format: cell-based
T1 sequence (P04150 whole entry): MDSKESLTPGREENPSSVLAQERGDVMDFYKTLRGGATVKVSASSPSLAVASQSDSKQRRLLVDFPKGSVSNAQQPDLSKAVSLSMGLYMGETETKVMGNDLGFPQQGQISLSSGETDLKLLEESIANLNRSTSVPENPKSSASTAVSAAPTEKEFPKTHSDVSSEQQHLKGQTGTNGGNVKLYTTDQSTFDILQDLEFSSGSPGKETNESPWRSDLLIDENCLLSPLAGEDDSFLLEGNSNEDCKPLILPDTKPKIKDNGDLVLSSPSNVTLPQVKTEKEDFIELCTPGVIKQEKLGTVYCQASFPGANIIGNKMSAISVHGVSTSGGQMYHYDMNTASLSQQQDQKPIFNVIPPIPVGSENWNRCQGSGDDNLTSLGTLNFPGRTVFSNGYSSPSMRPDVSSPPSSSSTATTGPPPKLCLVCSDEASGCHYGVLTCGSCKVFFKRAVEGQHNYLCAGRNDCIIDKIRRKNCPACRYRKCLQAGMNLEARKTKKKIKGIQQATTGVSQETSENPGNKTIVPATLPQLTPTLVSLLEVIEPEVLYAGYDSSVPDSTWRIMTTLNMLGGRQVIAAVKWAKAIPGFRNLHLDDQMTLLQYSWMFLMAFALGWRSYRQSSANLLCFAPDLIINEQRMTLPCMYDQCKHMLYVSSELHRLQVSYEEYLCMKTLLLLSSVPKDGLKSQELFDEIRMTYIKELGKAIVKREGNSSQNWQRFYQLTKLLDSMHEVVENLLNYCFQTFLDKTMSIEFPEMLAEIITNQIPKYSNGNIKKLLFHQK

PBMC [9] = test: Antiinflammatory activity in human PBMC assessed as inhibition of PHA-induced MCP-1 production after 24 hrs; format: functional, cell-based; how it was run: as §1
Rattus norvegicus [10] = test: Antiinflammatory activity against ovalbumin-induced airway allergic Brown-Norway rat model assessed as decrease of total cell in bronchoalveolar lavage fluid at 32 mg/kg administered intranasally as dry powder measured on day 29 after ovalbumin challenge (reference value: 53.1%); format: functional, Lung; design: scale not given: the % may be the effect or the level left
PBMC [11] = test: Antiinflammatory activity in human PBMC assessed as inhibition of LPS-induced IL-1beta production after 6 hrs; format: functional, cell-based; how it was run: as §1
Glucocorticoid receptor [12] = target: T1, Glucocorticoid receptor; test: Binding affinity to glucocorticoid receptor (unknown origin) by fluorescence polarization competitive binding assay
[13] = Half life in Balb/c mouse lung at 2 mg/kg, administered intranasally; format: ADME, organism-based; design: dose 2 mg/kg; conditions: inhaled or intranasal; how it was run: as §3
[14] = Cmax in Balb/c mouse lung at 2 mg/kg, administered intranasally; format: ADME, organism-based; design: dose 2 mg/kg, route nasal; conditions: inhaled or intranasal; how it was run: as §3
PBMC [15] = test: Antiinflammatory activity in human PBMC assessed as inhibition of LPS-induced TNFalpha production after 6 hrs; format: functional, cell-based; how it was run: as §1
[16] = AUC (0 to infinity) in Balb/c mouse plasma at 2 mg/kg, administered intranasally; format: ADME, organism-based; design: time infinity, route nasal, dose 2 mg/kg; conditions: inhaled or intranasal; how it was run: as §3
Streptococcus pneumoniae [17] = test: Antibacterial activity against constitutive-resistant to macrolide, licosamide and streptogramin Streptococcus pneumoniae 58 Spain by broth microdilution method; format: functional; how it was run: as §2
Rattus norvegicus [18] = test: Antiinflammatory activity against ovalbumin-induced airway allergic Brown-Norway rat model assessed as decrease of eosinophils in bronchoalveolar lavage fluid at 32 mg/kg administered intranasally as dry powder measured on day 29 after ovalbumin challenge (reference value: 53.1%); format: functional, Lung; design: scale not given: the % may be the effect or the level left
Staphylococcus aureus [19] = test: Antibacterial activity against constitutive-resistant to macrolide, licosamide and streptogramin Staphylococcus aureus PK2 by broth microdilution method; format: functional; how it was run: as §2
[20] = Tmax in Balb/c mouse plasma at 2 mg/kg, administered intranasally; format: ADME, organism-based; design: dose 2 mg/kg; conditions: inhaled or intranasal; how it was run: as §3
[21] = Half life in Balb/c mouse plasma at 2 mg/kg, administered intranasally; format: ADME, organism-based; design: dose 2 mg/kg; conditions: inhaled or intranasal; how it was run: as §3
PBMC [22] = test: Antiinflammatory activity in human PBMC assessed as inhibition of PHA-induced IL-3 production after 48 hrs; format: functional, cell-based; how it was run: as §1
Staphylococcus aureus [23] = test: Antibacterial activity against Staphylococcus aureus ATCC 13709 by broth microdilution method; format: functional; how it was run: as §4
[24] = Drug uptake in mouse J774A1 cells assessed as compound retention at 10 uM after 3 hrs by LC-MS/MS method; format: ADME, cell-based; conditions: j774.a1, 3 h
How it was run: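 J774A.1 cells were loaded with 10 µM compound for 3 h in DMEM/25 mM Hepes, then incubated 3 h in fresh medium. Cells were washed, lysed in 0.5% Triton X-100 and analysed by LC–MS/MS. Retention is the percentage of the initially accumulated amount remaining. Triplicates, mean ± SD from one representative experiment.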

Enterococcus faecalis = test: Antibacterial activity against Enterococcus faecalis ATCC 29213 by broth microdilution method; format: functional; how it was run: as §4

CC[C@H]1OC(=O)[C@H](C)[C@@H](O[C@H]2C[C@@](C)(OC)[C@@H](O)[C@H](C)O2)[C@H](C)[C@@H](O[C@@H]2O[C@H](C)C[C@H](N(C)C)[C@H]2O)[C@](C)(O)C[C@@H](C)CN(CCCNC(=O)[C@H]2[C@H](C)C[C@H]3[C@@H]4CCC5=CC(=O)C=C[C@]5(C)[C@@]4(F)[C@@H](O)C[C@@]32C)[C@H](C)[C@@H](O)[C@]1(C)O
EC50 (PBMC [1]): 420 nM | MIC (Staphylococcus aureus [2]): > 64 µg/mL | EC50 (PBMC [3]): > 20 µM | Cmax [4]: 223 ng/mL | MIC (Streptococcus pneumoniae [5]): 32 µg/mL (≈ 28.2 µM) | MIC (Moraxella catarrhalis): 8 µg/mL (≈ 7.04 µM) | EC50 (PBMC [6]): 5.12 µM | MIC (Streptococcus pneumoniae [7]): > 64 µg/mL | EC50 (Glucocorticoid receptor [8]): 430 nM | EC50 (PBMC [9]): 19 µM | Activity (Rattus norvegicus [10]): 43.6% | EC50 (PBMC [11]): > 20 µM | EC50 (Glucocorticoid receptor [12]): 4.16 µM | half-life [13]: 1200 min | Cmax [14]: 2410 ng/mL | EC50 (PBMC [15]): 3000 nM | AUC(0-inf) [16]: 181 ng·h/mL | MIC (Streptococcus pneumoniae [17]): 64 µg/mL (≈ 56.3 µM) | Activity (Rattus norvegicus [18]): 43.6% | MIC (Staphylococcus aureus [19]): > 64 µg/mL | Tmax [20]: 15 min | half-life [21]: 54 min | EC50 (PBMC [22]): 1270 nM | MIC (Staphylococcus aureus [23]): 8 µg/mL (≈ 7.04 µM) | Drug uptake [24]: Active | MIC (Enterococcus faecalis): 64 µg/mL (≈ 56.3 µM)
